A selection: hits, their analogues and other compounds. The true share with any hit is near 2.4%.
DNMT1 block: blocks human DNA methyltransferase DNMT1; P26358; DNMT1 molecular beacon, Hinp1I cleavage, fluorescence; inhibition (reported as % activation of signal), % at 10 µM; actives 0.83% (n = 360,000); in the data active means inhibition above about 50%
LMPTP inh: LMPTP (human) inhibition; recombinant LMPTP-A, OMFP fluorogenic substrate, fluorescence intensity; P24666; inhibition, % at 20 µM; actives 0.22% (n = 360,000);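 active means compounds that cut the enzyme signal by at least half of the control window in the single-dose screen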;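 further: plate controls were DMSO wells with enzyme plus substrate for no effect and substrate without enzyme for full effect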
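Test system – LMPTP-A enzyme · Amount – LMPTP-A at 0.625 nM final in the reaction · Buffer or medium – Bis-Tris pH 6.0, DTT, detergent · Reagent – OMFP 400 µM · Doses – single 20 µM dose · Schedule – reaction 50 min, room temperature, dark · Detection – fluorescence intensity of OMFP turnover product · Evaluation – percent inhibition versus substrate-only and uninhibited controls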
Scp1 inh: inhibitors of human Scp-1 phosphatase; Recombinant Scp1, phosphopeptide, malachite green phosphate absorbance; inhibition, % at 20 µM; Q9GZU7; actives 0.88% (n = 340,000);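 active means inhibition above about 50% at 20 µM, limit read from the data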;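 further: plate controls were DMSO wells with enzyme for no effect and wells lacking enzyme for full effect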
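Incubation: 45 min enzyme reaction at room temperature / System: truncated SCP-1 phosphatase (76-261aa) / Reagent: Phospho 17-mer peptide substrate / Buffer or medium: Acidic Tris acetate buffer with magnesium and detergent / Signal: absorbance at 630 nm / Doses: one concentration, 20 µM, with 1.0% DMSO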
STEP block: STEP (human) phosphatase inhibition. recombinant STEP, OMFP fluorogenic substrate, fluorescence. actives 0.25% (n = 360,000). inhibition, % at 20 µM;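 active means inhibition at 20 µM, scaled per plate between control wells, above about 37%, limit read from the data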;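 further: 0% = DMSO with enzyme and substrate and 100% = substrate only without enzyme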
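Test system: STEP tyrosine phosphatase / Reagent: OMFP at 25 µM / Doses: 20 µM, 1% DMSO / Read-out: percent inhibition scaled to no-enzyme and uninhibited-enzyme controls, plate-pattern corrected / Detection: FITC-channel fluorescence of OMFP product / Medium: Bis-Tris buffer pH 6.0, 2.5 mM DTT, 0.005% Tween 20 / Schedule: 20 min at room temperature, dark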
NadD block: NadD (S. aureus) enzyme inhibition; purified NadD enzyme, colorimetric absorbance read-out; inhibition, % at 20 µM; actives 0.78% (n = 360,000); AID 602399; in the data active means inhibition above about 26%
SUMO1-SIM PPI: modulators of human SUMO1-mediated protein-protein interactions; SUMO1 binding to a labelled peptide, TR-FRET, 1 h; inhibition, % at 20 µM; P63165; actives 0.33% (n = 360,000); in the data active means inhibition above about 37%
Active calls of the source: *; / = not tested or not shown.

SMILES	DNMT1 block	LMPTP inh	Scp1 inh	STEP block	NadD block	SUMO1-SIM PPI
Cc1cnc(CN(C)C(=O)c2ccc3oc(Cc4ccccc4)nc3c2)[nH]1	4.7	0.9	-0.1	-1.6	-0.2	-1.1
CCCN1C(=O)CC(c2ccc(OC)c(OC)c2)C1=O (centres undefined)	-3.4	47.1*	/	-0.7	0.6	2.3
CC(=O)NC(NC(C)=O)c1ccc(N(C)C)cc1	4.4	0.0	52.3*	-0.6	-4.1	-2.9
Cc1ccccc1-c1noc(CCC(=O)NCC2CCCO2)n1 (centres undefined)	-2.2	-0.3	14.7	1.6	0.2	-0.4
O=C(N=Nc1c(O)n(Cc2ccccc2)c2ccccc12)c1ccc(O)cc1	-5.4	0.2	-14.1	1.0	28.5	-10.0
COc1cccc2c1C(=O)c1c(O)c3c(c(O)c1C2=O)CC(O)(C(=O)CO)CC3OC1CC(N(C)C)C(O)C(C)O1 (centres undefined)	-264.6	7.9	-2.8	-25.7	33.0*	-43.6
CC(/C=C/c1ccc(N(C)C)cc1)=N/N=C1/NC(=O)CC(C(=O)Nc2ccc(Cl)cc2)S1 (centres undefined)	-31.4	3.6	2.5	-2.7	47.1*	-4.8
Cc1ccc2nc(NCc3ccco3)c(C=NCc3ccco3)c(=O)n2c1	5.9	-1.6	-1.3	-1.8	1.1	-1.9
O=C(NCc1ccco1)c1cc2c(s1)CSC2	/	/	99.0*	/	/	/
C#CCOCCOCCOCCNc1nc(N2CCN(C(=O)CCCCCCCCCCNC(=O)[C@H](CCCCN)n3cc(C)nn3)CC2)nc(N2CCN(C(=O)CCCCCCCCCCNC(=O)[C@@H]([C@H](C)CC)n3cc(CCCCCN)nn3)CC2)n1	-38.2	3.7	/	7.8	51.3*	50.7*
Oc1cc(CNC2CCCCC2)c(O)cc1CNC1CCCCC1	-10.9	3.5	-5.0	5.2	30.8*	-9.8
O=C(N/N=C/c1ccc([N+](=O)[O-])o1)c1ccccc1-n1cccc1	-4.4	0.7	-4.9	0.4	-1.6	-31.9
Cn1ccc2cc3c(cc21)CCN3C(=O)Nc1cccnc1	-10.0	45.9	3.8	2.5	31.3*	-6.1
Cc1ccc(-n2c(-c3ccco3)nc3nc4ccccc4nc32)cc1F	1.5	-1.9	-14.3	-1.2	2.1	0.4
C=CCn1c(SCC(=O)Nc2ccccc2CC)nnc1-c1ccncc1	0.7	-1.3	-8.4	-3.9	-10.7	-0.8
CN(C)S(=O)(=O)c1ccc(N2C(=O)CC2(/C=C/c2ccccc2)C(=O)NC2CCCC2)cc1 (centres undefined)	-10.8	2.2	-1.3	-2.2	7.7	-0.4
CN(C)c1ccc(C#Cc2ccc3cc(CCO)oc(=O)c3c2)cc1	41.9	68.0*	38.4	97.0*	3.9	-13.6
Cc1ccc(S(=O)(=O)NC2(C(F)(F)F)NC(=O)N(c3ccc(F)cc3)C2=O)cc1 (centres undefined)	-0.5	-1.7	-0.8	1.3	-3.8	10.0
N#Cc1c(N)c(C#N)c(-c2ccc3c(c2)OCO3)c2c1CCCC2	-7.0	3.6	-14.2	-0.4	-6.4	43.6*
COc1ccc(Oc2coc3cc(O)ccc3c2=O)cc1	-0.9	1.3	3.0	2.1	3.3	0.5
Cc1nc2cc(NC(=O)N3CCN(c4ccccn4)CC3)ccc2o1	0.2	4.5	-7.7	-3.1	-11.5	0.3
O=S1(=O)CC(N2CCN(Cc3ccccc3F)CC2)CN1Cc1cn(Cc2ccc(Cl)cc2)nn1 (centres undefined)	/	0.2	/	/	-8.0	0.8
O=C(O)C1Nc2c(O)cc(Cl)c([N+](=O)[O-])c2C2C=CCC12 (centres undefined)	89.0*	90.9*	62.0*	97.3*	63.3*	103.9*
O=C1c2c(O)ccc(O)c2C(=O)c2c(NCCNCCO)ccc(NCCNCCO)c21	-269.2	7.9	-15.2	13.8	-1.0	93.2*
CN(C)S(=O)(=O)c1ccc(-c2csc(N/N=C/c3ccc(O)cc3)n2)cc1	-20.6	1.5	-0.7	12.4	37.9*	-9.9
O=C(N/N=C/C=C/c1ccccc1[N+](=O)[O-])c1cccs1	-0.2	-1.1	-8.2	-4.6	-4.7	-16.3

Screening results: PubChem BioAssay, Sanford-Burnham Center for Chemical Genomics
